Test results as given in ChEMBL document CHEMBL4689842, “EUbOPEN Chemogenomics Library wave 1” (2021).

System: Fibroblast
Test: Multiplex assay against human fibroblast
Assay type: toxicity, cell-based
Outline: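 On a CQ1 microscope at 37°C and 5% CO2, live cells were imaged after compound addition. They had been stained at seeding with Hoechst33342, BioTracker Green Microtubule Cytoskeleton Dye, MitoTracker Red and Annexin V Alexa Fluor 680. CellPathfinder machine-learning gating assigned cells to Hoechst high-intensity objects or normal cells, normal cells to healthy, pyknosed or fragmented nuclei, and pyknosed cells to mitotic or apoptotic. Tubulin, mitochondrial-mass and membrane-permeability phenotypes are per cents of healthy-nucleus cells.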

[1] = 12 h, 1 µM, compound concentration 1 uM, replicate 1
[2] = 12 h, 1 µM, compound concentration 1 uM, replicate 2
[3] = 12 h, 10 µM, compound concentration 10 uM, replicate 1
[4] = 12 h, 10 µM, compound concentration 10 uM, replicate 2
[5] = 24 h, 1 µM, compound concentration 1 uM, replicate 1
[6] = 24 h, 1 µM, compound concentration 1 uM, replicate 2
[7] = 24 h, 10 µM, compound concentration 10 uM, replicate 1
[8] = 24 h, 10 µM, compound concentration 10 uM, replicate 2

## CN(C)CCOc1ccc(-c2nc(-c3ccncc3)c(-c3ccc4c(c3)CC/C4=N\O)[nH]2)cc1 [SB590885]
[1]
  Population Apoptotic (%): 86%
  Population Fragmented Nuclei (%): 40%
  Population Healthy Nuclei (%): 29%
  Population Hoechst High Intensity Objects (%): 31%
  Population Membrane Permeable-Phenotype (%): 4%
  Population Mitochondria Different-Phenotype (%): 1%
  Population Mitotic Cells (%): 13%
  Population Normal (%): 68%
  Population Pyknosed Nuclei (%): 30%
  Population Tubulin-Different-Phenotype (%): 12%
  Total Cell Count: 562
[2]
  Population Apoptotic (%): 87%
  Population Fragmented Nuclei (%): 44%
  Population Healthy Nuclei (%): 3%
  Population Hoechst High Intensity Objects (%): 32%
  Population Membrane Permeable-Phenotype (%): 10%
  Population Mitochondria Different-Phenotype (%): 5%
  Population Mitotic Cells (%): 12%
  Population Normal (%): 67%
  Population Pyknosed Nuclei (%): 52%
  Population Tubulin-Different-Phenotype (%): 42%
  Total Cell Count: 833
[3]
  Population Apoptotic (%): 84%
  Population Fragmented Nuclei (%): 38%
  Population Healthy Nuclei (%): 48%
  Population Hoechst High Intensity Objects (%): 14%
  Population Membrane Permeable-Phenotype (%): 4%
  Population Mitochondria Different-Phenotype (%): 5%
  Population Mitotic Cells (%): 15%
  Population Normal (%): 85%
  Population Pyknosed Nuclei (%): 12%
  Population Tubulin-Different-Phenotype (%): 13%
  Total Cell Count: 245
[4]
  Population Apoptotic (%): 100%
  Population Fragmented Nuclei (%): 69%
  Population Healthy Nuclei (%): 28%
  Population Hoechst High Intensity Objects (%): 50%
  Population Membrane Permeable-Phenotype (%): 11%
  Population Mitochondria Different-Phenotype (%): 16%
  Population Mitotic Cells (%): 0%
  Population Normal (%): 49%
  Population Pyknosed Nuclei (%): 1%
  Population Tubulin-Different-Phenotype (%): 22%
  Total Cell Count: 128
[5]
  Population Apoptotic (%): 88%
  Population Fragmented Nuclei (%): 50%
  Population Healthy Nuclei (%): 40%
  Population Hoechst High Intensity Objects (%): 43%
  Population Membrane Permeable-Phenotype (%): 1%
  Population Mitochondria Different-Phenotype (%): 0%
  Population Mitotic Cells (%): 11%
  Population Normal (%): 56%
  Population Pyknosed Nuclei (%): 8%
  Population Tubulin-Different-Phenotype (%): 5%
  Total Cell Count: 552
[6]
  Population Apoptotic (%): 90%
  Population Fragmented Nuclei (%): 36%
  Population Healthy Nuclei (%): 3%
  Population Hoechst High Intensity Objects (%): 35%
  Population Membrane Permeable-Phenotype (%): 20%
  Population Mitochondria Different-Phenotype (%): 5%
  Population Mitotic Cells (%): 9%
  Population Normal (%): 64%
  Population Pyknosed Nuclei (%): 59%
  Population Tubulin-Different-Phenotype (%): 25%
  Total Cell Count: 821
[7]
  Population Apoptotic (%): 67%
  Population Fragmented Nuclei (%): 35%
  Population Healthy Nuclei (%): 51%
  Population Hoechst High Intensity Objects (%): 14%
  Population Membrane Permeable-Phenotype (%): 6%
  Population Mitochondria Different-Phenotype (%): 3%
  Population Mitotic Cells (%): 32%
  Population Normal (%): 85%
  Population Pyknosed Nuclei (%): 13%
  Population Tubulin-Different-Phenotype (%): 9%
  Total Cell Count: 299
[8]
  Population Apoptotic (%): 100%
  Population Fragmented Nuclei (%): 70%
  Population Healthy Nuclei (%): 28%
  Population Hoechst High Intensity Objects (%): 53%
  Population Membrane Permeable-Phenotype (%): 31%
  Population Mitochondria Different-Phenotype (%): 18%
  Population Mitotic Cells (%): 0%
  Population Normal (%): 46%
  Population Pyknosed Nuclei (%): 1%
  Population Tubulin-Different-Phenotype (%): 37%
  Total Cell Count: 122

## N#Cc1cnc(Nc2cc(NC[C@H]3CNCCO3)c(C(F)(F)F)cn2)cn1 [SRA-737]
[1]
  Population Apoptotic (%): 65%
  Population Fragmented Nuclei (%): 23%
  Population Healthy Nuclei (%): 59%
  Population Hoechst High Intensity Objects (%): 13%
  Population Membrane Permeable-Phenotype (%): 9%
  Population Mitochondria Different-Phenotype (%): 1%
  Population Mitotic Cells (%): 34%
  Population Normal (%): 86%
  Population Tubulin-Different-Phenotype (%): 4%
  Total Cell Count: 196
[2]
  Population Apoptotic (%): 37%
  Population Fragmented Nuclei (%): 60%
  Population Healthy Nuclei (%): 21%
  Population Hoechst High Intensity Objects (%): 35%
  Population Membrane Permeable-Phenotype (%): 10%
  Population Mitochondria Different-Phenotype (%): 0%
  Population Mitotic Cells (%): 62%
  Population Normal (%): 64%
  Population Pyknosed Nuclei (%): 17%
  Population Tubulin-Different-Phenotype (%): 0%
  Total Cell Count: 71
[3]
  Population Apoptotic (%): 69%
  Population Fragmented Nuclei (%): 33%
  Population Healthy Nuclei (%): 53%
  Population Hoechst High Intensity Objects (%): 12%
  Population Membrane Permeable-Phenotype (%): 11%
  Population Mitochondria Different-Phenotype (%): 1%
  Population Mitotic Cells (%): 30%
  Population Normal (%): 87%
  Population Pyknosed Nuclei (%): 13%
  Population Tubulin-Different-Phenotype (%): 8%
  Total Cell Count: 288
[4]
  Population Apoptotic (%): 28%
  Population Fragmented Nuclei (%): 58%
  Population Healthy Nuclei (%): 28%
  Population Hoechst High Intensity Objects (%): 34%
  Population Membrane Permeable-Phenotype (%): 7%
  Population Mitochondria Different-Phenotype (%): 35%
  Population Mitotic Cells (%): 71%
  Population Normal (%): 65%
  Population Pyknosed Nuclei (%): 14%
  Population Tubulin-Different-Phenotype (%): 21%
  Total Cell Count: 76
[5]
  Population Apoptotic (%): 50%
  Population Fragmented Nuclei (%): 31%
  Population Healthy Nuclei (%): 56%
  Population Hoechst High Intensity Objects (%): 9%
  Population Membrane Permeable-Phenotype (%): 7%
  Population Mitochondria Different-Phenotype (%): 2%
  Population Mitotic Cells (%): 50%
  Population Normal (%): 90%
  Population Pyknosed Nuclei (%): 11%
  Population Tubulin-Different-Phenotype (%): 1%
  Total Cell Count: 205
[6]
  Population Apoptotic (%): 42%
  Population Fragmented Nuclei (%): 63%
  Population Healthy Nuclei (%): 22%
  Population Hoechst High Intensity Objects (%): 24%
  Population Membrane Permeable-Phenotype (%): 9%
  Population Mitochondria Different-Phenotype (%): 9%
  Population Mitotic Cells (%): 57%
  Population Normal (%): 75%
  Population Pyknosed Nuclei (%): 14%
  Population Tubulin-Different-Phenotype (%): 18%
  Total Cell Count: 65
[7]
  Population Apoptotic (%): 71%
  Population Fragmented Nuclei (%): 41%
  Population Healthy Nuclei (%): 48%
  Population Hoechst High Intensity Objects (%): 18%
  Population Membrane Permeable-Phenotype (%): 9%
  Population Mitochondria Different-Phenotype (%): 2%
  Population Mitotic Cells (%): 28%
  Population Normal (%): 81%
  Population Pyknosed Nuclei (%): 10%
  Population Tubulin-Different-Phenotype (%): 15%
  Total Cell Count: 342
[8]
  Population Apoptotic (%): 28%
  Population Fragmented Nuclei (%): 59%
  Population Healthy Nuclei (%): 26%
  Population Hoechst High Intensity Objects (%): 27%
  Population Membrane Permeable-Phenotype (%): 15%
  Population Mitochondria Different-Phenotype (%): 30%
  Population Mitotic Cells (%): 71%
  Population Normal (%): 72%
  Population Pyknosed Nuclei (%): 14%
  Population Tubulin-Different-Phenotype (%): 30%
  Total Cell Count: 68
